# Screens (PubChem)
# SIAE primary: inhibitors of human sialic acid acetylesterase SIAE | Q9HAT2 | SIAE FP-Rh probe binding, fluorescence polarization | inhibition, % at 9.66 µM | actives 0.69% (n = 370,000);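 active = inhibition above a cutoff: mean of compounds within the control limits plus 3 SD of those, cut at about 17% in these data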;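 also: 0% = plate median of compound wells and 100% = probe without SIAE protein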
# Target sequence (Q9HAT2 whole entry, looked up): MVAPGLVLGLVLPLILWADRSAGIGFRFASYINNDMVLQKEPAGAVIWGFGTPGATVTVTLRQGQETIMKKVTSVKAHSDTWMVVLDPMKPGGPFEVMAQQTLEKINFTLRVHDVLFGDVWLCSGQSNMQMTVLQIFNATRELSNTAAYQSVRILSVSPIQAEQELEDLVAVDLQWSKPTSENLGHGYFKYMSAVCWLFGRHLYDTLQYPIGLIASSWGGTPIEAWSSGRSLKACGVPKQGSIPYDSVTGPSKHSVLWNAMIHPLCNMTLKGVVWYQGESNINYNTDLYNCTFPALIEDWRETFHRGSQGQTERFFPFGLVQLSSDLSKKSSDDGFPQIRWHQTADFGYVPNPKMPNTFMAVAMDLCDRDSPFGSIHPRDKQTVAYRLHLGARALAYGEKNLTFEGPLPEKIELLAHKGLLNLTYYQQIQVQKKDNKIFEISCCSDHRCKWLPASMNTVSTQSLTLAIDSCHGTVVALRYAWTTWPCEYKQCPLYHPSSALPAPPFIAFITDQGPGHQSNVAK
# PRMT1 FP inh: blocks human protein arginine methyltransferase 1; actives 1.3% (n = 370,000); AID 652257; recombinant PRMT1, activity-based probe fluorescence polarization; inhibition, % at 2.79 µM;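 active = inhibition above about 21% made by adding two undisclosed values, limit read from the data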
# TCR CD3 inh: inhibitors of human TCR-CD3 interaction; AID 651800; actives 0.37% (n = 360,000); TAMRA-labeled TCR probe fluorescence, biochemical; inhibition, % at 9.4 µM; in the data active = inhibition above about 19%;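 also: recombinant mutant TCR 2C K166C tagged with TAMRA read by polarization; 0% = receptor in buffer alone and 100% = receptor with positive control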
# ABHD4 inh: inhibits mouse alpha/beta hydrolase domain 4; Q8VD66; purified mABHD4, FP-Rh probe fluorescence polarization; actives 0.54% (n = 370,000); AID 720543; inhibition, % at 8.92 µM;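 active = inhibition exceeding the mean over every tested compound plus 3 SD, cut at about 30% in these data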;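 also: 0% = plate median of compound wells and 100% = S159A mutant with DMSO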
#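 Test system: mouse ABHD4 enzyme, wild type. Reagent: FP-Rh fluorescent activity-based probe, added after compound pre-incubation. Timing: pre-incubation 45 min, probe exposure 60 min, at 25 °C. Technique: FP readout, ex 525 nm / em 598 nm. Benchmarks: high control S159A mutant with DMSO, low control median of compound wells.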
# rCAG binder: molecules binding r(CAG) RNA repeats. r(CAG) RNA repeat, TO-PRO-1 dye displacement fluorescence. inhibition, % at 3 µM. actives 1.3% (n = 370,000). AID 651821;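 active = inhibition above the plate cutoff, the mean of all test compounds on that plate plus 3 SD, cut at about 35% in these data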;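 also: 0% = DMSO alone and 100% = 100 µM mitoxantrone as full dye displacement; higher means more dye released from RNA so lower well fluorescence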
# rCAG binder conf: r(CAG) RNA repeat binding, confirmation. shares compounds with rCAG binder. TO-PRO-1 dye displacement fluorescence. inhibition, % at 3 µM. actives 70% (n = 4,300). AID 652065;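 active = inhibition above a per-plate cutoff, the mean inhibition of sample wells plus 3 SD, cut at about 35% in these data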;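 also: loss of TO-PRO-1 fluorescence as compound displaces dye from 1x1 AA loop RNA; 0% = DMSO only wells and 100% = 100 µM mitoxantrone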
# dCAG dye counter: counter-screen for rCAG RNA binders: DNA CAG dye complex inhibitors; AID 652068; d(CAG) DNA oligo TO-PRO-1 dye displacement, fluorescence; shares compounds with rCAG binder; actives 94% (n = 4,300); inhibition, % at 3 µM;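 active = inhibition above its plate's cutoff, the mean test-well inhibition plus 3 SD, cut at about 4.8% in these data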;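 also: 0% = DNA dye mix with DMSO and 100% = 100 µM mitoxantrone; hits displace the dye from DNA and so lower well fluorescence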
# dCAG dye DR: disrupts DNA CAG TO-PRO-1 complex in dose response | shares compounds with rCAG binder | DNA CAG/GTC duplex TO-PRO-1 dye displacement fluorescence | IC50, µM | actives 20% (n = 250) | AID 686960; in the data active = IC50 below about 10 µM
# An asterisk follows results filed as active; i = inactive; x = no result shown. An excerpt weighted towards active compounds, which were near 3.3% of everything screened.
SMILES,SIAE primary,PRMT1 FP inh,TCR CD3 inh,ABHD4 inh,rCAG binder,rCAG binder conf,dCAG dye counter,others
COc1cc(C)ccc1S(=O)(=O)NC(=O)C1(C)CCN1C(=O)c1ccc(C2CCCCC2)cc1 (stereo unspecified),4,1,7,-2,40*,38*,8.3*,
COc1ccc(-c2csc(Nc3ccc(S(=O)(=O)Nc4cc(C)on4)cc3)n2)cc1,0,2,6,21,73*,72*,36*,
COc1ccc([C@H]2OC(=O)C[C@@H]2C(=O)N2CCN(c3ccccc3F)CC2)cc1OC,0,2,x,2,2,x,x,
Cc1nc(-c2ccccc2)sc1C(=O)NS(=O)(=O)c1ccc(CN2CCN(c3ccccc3)CC2)cc1,-2,1,-5,-18,83*,81*,45*,
O=C(Nc1cc(S(=O)(=O)Nc2ccccc2Cl)ccc1O)c1cc2c(s1)CCCC2,-16,-4,6,-5,48*,67*,26*,
O=C(NNC(=S)Nc1ccccc1)c1cc(-c2cccnc2)nc2ccccc12,7,-2,4,5,50*,43*,13*,
CC1(C(=O)NS(=O)(=O)c2ccc(Cl)s2)CCN1C(=O)C1(c2ccccc2)CCCC1 (stereo unspecified),1,-1,-4,1,49*,51*,16*,
Cc1ccc(S(=O)(=O)N2[C@@H](c3ccc(Cl)cc3)C(C(=O)O)=C[C@H]2CC2CCCC2)cc1,-4,1,0,-10,77*,77*,40*,
COc1ccc2c(C(c3ccccc3O)C3CCCN3S(=O)(=O)c3ccc(C)cc3)cn(C)c2c1 (stereo unspecified),5,12,x,-29,11,x,x,
COc1ccc(Cl)cc1-n1c(=S)sc2c(=O)[nH]c(SCC(=O)NCC3CCCO3)nc21 (stereo unspecified),8,2,4,4,41*,31,6.6*,
CCN(c1cc(C)cc(C)c1)S(=O)(=O)c1nnc(NC(=O)c2ccco2)s1,-2,6,-11,-7,39*,38*,10*,
CCCCOc1ccc(C(=O)N/C(=C/C=C/c2ccccc2)C(=O)O)cc1,-3,5,2,-10,56*,54*,19*,
Cc1ccc(S(=O)(=O)Nc2nc(-c3ccccc3)cs2)cc1,0,-1,-5,1,40*,26,6.1*,
N#CCc1nc2ccc(S(=O)(=O)N3CCOCC3)cc2s1,-11,-1,-29,-17,43*,25,15*,
COc1ccccc1N1C(=O)c2cccc3c(C(=O)O)ccc(c23)C1=O,1,-1,4,0,3,x,x,
O=C(Nc1nc2ccccc2s1)c1cnccn1,-7,1,-6,-2,2,x,x,
COc1cc(NC(=O)Nc2ccc(Cl)c(Cl)c2)c(C(=O)O)cc1OC,8,-1,1,10,70*,54*,15*,
COc1ccc([C@@H]2CC=C(C(=O)O)[C@H](c3ccc(Cl)cc3)N2S(=O)(=O)c2ccc(Cl)cc2)cc1,-4,-1,1,2,59*,74*,38*,
Cc1nn(-c2ccccc2)c(Cl)c1/C=C(\CC(=O)O)c1nc2ccccc2s1,3,0,-2,-4,42*,43*,13*,
O=C(O)/C(=C\c1cccc([N+](=O)[O-])c1)c1ccc(S(=O)(=O)N2CCCCC2)s1,-5,5,13,5,38*,44*,14*,
O=C(NNc1c(Cl)cc(Cl)cc1Cl)c1cccc([N+](=O)[O-])c1,-14,-1,4,-4,37*,6,3,
C[C@H]1C2CC(OC(=O)Nc3cccc(F)c3)C(C2)[C@H]2CCCCN21 (stereo partly specified),4,-3,x,2,2,x,x,
COc1ccc([C@@H]2CC=C(C(=O)O)[C@H](c3ccccc3)N2S(=O)(=O)c2ccc(C)cc2)cc1OC,0,0,3,14,23,x,x,
CCc1ccc(OC(C)C(=O)Nc2ccc(S(=O)(=O)Nc3nccs3)cc2)cc1 (stereo unspecified),3,1,6,22,52*,39*,14*,
COC(=O)c1sc(-c2ccc(Cl)cc2)cc1NC(=O)/C=C/C(=O)O,-7,2,-2,-8,12,x,x,
SMILES,SIAE primary,PRMT1 FP inh,TCR CD3 inh,ABHD4 inh,rCAG binder,rCAG binder conf,dCAG dye counter,others
O=C(Nc1nnc(-c2cccs2)o1)c1cccc(Oc2ccccc2)c1,-7,-4,0,-29,38*,53*,15*,
CSc1nc(NCc2ccco2)c2sc3nc(C(C)C)c4c(c3c2n1)CC(C)(C)OC4,-3,2,5,1,5,x,x,
O=C(Cc1ccc2ccccc2c1)NC(Cc1ccccc1)C(=O)O (stereo unspecified),1,5,0,-2,5,x,x,
O=C(CN1C(=O)S/C(=C\C=C\c2ccccc2)C1=O)Nc1ccccc1C(=O)O,-19,-3,2,-39,77*,84*,52*,
Cc1cc(C)cc(C(=O)OCCN(C)C2CN(Cc3cn(Cc4ccc([N+](=O)[O-])cc4)nn3)S(=O)(=O)C2)c1 (stereo unspecified),-5,-2,x,-5,3,x,x,
CCC(NC(=O)c1ccc2c(ccn2Cc2cccc(-c3ccc(C(=O)O)cc3)c2)c1)c1ccccc1 (stereo unspecified),-14,11,x,-157,77*,77*,35*,
COc1ccc(CN2CCC(CNC(=O)Nc3ccc(Cl)cc3)CC2)cc1,0,4,x,2,4,x,x,
CC(=C\c1ccccc1)/C=C1/SC(=S)N(CCCC(=O)O)C1=O,-1,2,4,14,37*,49*,15*,
CCc1nnc(NS(=O)(=O)c2ccc(NC(=O)c3cc(Cl)ccc3OC)cc2)s1,-21,9,7,-19,75*,71*,33*,dCAG dye DR=i
Cc1nonc1CN(C)C(=O)CC1C(=O)NCCN1Cc1ccccc1C(F)(F)F (stereo unspecified),2,-1,6,-1,-4,x,x,
CC(C)c1ccc(-c2csc(NC(=O)c3cccs3)c2C(=O)O)cc1,-4,4,0,3,83*,77*,33*,dCAG dye DR=7.8*
O=C(CN1C(=O)S/C(=C\c2cccs2)C1=O)Nc1ccc(O)c(C(=O)O)c1,-5,9,-5,2,52*,37*,10*,
